Experimental data published in the array DNA melting data of Ke et al. (doi:10.1101/2024.01.08.574731).

How the values were obtained:
[1] = melting temperature; fluorescence melt of hairpins on a sequencing array, two-state fit, raised by 9.35 °C to match UV melts; settings: sodium 0.088 M
Procedure, shortened: (§1)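 On a sequenced MiSeq flow cell, library hairpins with annealed Cy3 and quencher oligos were imaged for Cy3 fluorescence in 2.5 °C steps up to 60 °C, in 50 mM Na-HEPES pH 8.0, 25 mM NaCl. Normalisation used pre-quench Cy3 and control constructs. Bootstrapped two-state fits gave melting temperature and folding enthalpy, combined by inverse variance across four replicates and with fitted temperatures raised by 9.35 °C to match UV melts.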

[2] = folding enthalpy; higher = less favourable; fluorescence melt of hairpins on a sequencing array, two-state fit; settings: sodium 0.088 M
Procedure, shortened: as §1

Sequence | Tm [1] [°C] | folding enthalpy [2] [kcal/mol]
GACACCGAAAGGTTAGTC ((((((....)))..))) | 37.5 | -20.4
GACACCGGAAACAGTGTC (((((.(....).))))) | 44.3 | -28.8
GACACGCCGAAAGGCGTC (((..(((....)))))) | 33.8 | -6.56
GACACTGGAAACAATGTC ((((.((....)).)))) | 31.9 | -33.6
GACACTGGAAACAGTGTC (((((((....))))))) | 66 | -37
GACACTGGAAACGGTGTC (((((.(....).))))) | 52.9 | -38.8
GACAGACGAAAGTCGGTC (((.(((....))).))) | 59.6 | -36.2
GACAGAGCGAAAGCTGTC (((..(((....)))))) | 46.7 | -18.3
GACAGCGAAAGCTAAGTC ((((((....)))..))) | 38.2 | -17.5
GACAGCGAAAGCTATGTC ((((((....)))..))) | 43.5 | -19.1
GACAGCGGAAACGCTACC (..((((....))))..) | 24.2 | -11.1
GACAGGCCGAAAGGCGTC (((..(((....)))))) | 47.7 | -14.9
GACAGGGGAAACCCCGTC (((.(((....))).))) | 50.3 | -24.6
GACAGGGGAAACCTTGTC ((((.((....)).)))) | 45.2 | -32.4
GACAGTGGAAACACTGTC (((((((....))))))) | 60.8 | -39.5
GACAGTGGAAACGCTGTC (((((.(....).))))) | 52.1 | -40.9
GACATACGAAAGTAGTC (((.(((....)))))) | 41.5 | -22.2
GACATAGGAAACTATGCC (.(((((....))))).) | 34.3 | -18.6
GACATCGCGAAAGCGGTC (((..(((....)))))) | 34.8 | -11.6
GACATCGGAAACGACGTC (((.(((....))).))) | 43.3 | -28
GACATGCGAAAGCAGGTC (((.(((....))).))) | 65.7 | -29.8
GACATGGGAAACTATGTC (((((.(....).))))) | 44.4 | -27.6
GACATTACGAAAGTAGTC (((..(((....)))))) | 27.4 | -14.8
